From paper PMC11842988 (Journal for Immunotherapy of Cancer, 2025)
Entries after “also recorded” stand apart in the source; their conditions may differ.

What was measured:
[1] = tested on: TAAp-specific CD8+ T cells, A2/DR1 mice; assay type: in vivo, mouse; details: for TAAp-specific response, OMP versus TAAp immunization: figure 2F; for TAAp-specific IFN-γ response after OMP immunization: ex vivo restimulation with TAAp
How it was run: (§1)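 HLA-A2/DR1 transgenic mice primed day 0, boosted day 14, s.c., with class I peptide (5, 30 or 95 nmol) plus UCP2 helper (30–100 µg) in Montanide ISA 51 VG (50:50). Spleens taken day 21 post-prime, or day 30 in the tumour study; RBCs lysed. 2×10^5 splenocytes/well restimulated ~20 h with 10 µM peptide at 37°C. PMA/ionomycin and EZH2-B2 controls. Media background subtracted; IFN-γ spots per 10^6 T cells.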

[2] = tested on: OMP-/TAAp-specific CD8+ T cells in HD PBMCs; assay type: cell-based, human; details: HLA-A2+ HD PBMCs after IVS with OMPs; average unless stated
How it was run: (§2)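 HLA-A*02:01 donor PBMCs pulsed 24 h with OMPs (10 µM), CD137-enriched, expanded 8 days on anti-CD3/CD28 with IL-2/7/15/21. Restimulated every 10 days with mitomycin C-treated T2 cells loaded with peptide and β2-microglobulin. Antigen-specific frequency measured by CD8 plus pMHC tetramer staining. Per-donor cross-reactivity (%) computed from the TAA-specific and OMP-specific CD8+ percentages.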

[3] = tested on: SARC-A2-hCD20-GFP sarcoma cells; test: Tumor protection model, SARC-A2-hCD20-GFP sarcoma in A2/DR1 mice; assay type: in vivo, mouse; details: OMP72 prime-boost, 0.5×10^6 SARC-A2-hCD20-GFP cells s.c., n=8 mice
How it was run: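 A2/DR1 mice given the prime-boost regimen (days 0 and 14). On day 21 post-prime, 0.5×10^6 SARC-A2-hCD20-GFP or SARC-A2-GFP sarcoma cells in PBS injected s.c. in the right flank; naïve mice as controls. Tumours measured by caliper twice weekly over 30 days (mm2). Endpoint at ≥300 mm2; n=8 per group.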

[4] = tested on: human CD20 on SARC-A2-hCD20-GFP cells; test: hCD20 expression of tumor cells at day 30; assay type: in vivo, mouse; details: OMP72-immunized mice still bearing tumors, day 30, n=4
[5] = tested on: splenocytes pulsed with OMPs; test: In vivo cytotoxicity in humanized HLA-A2 mice, OMP-pulsed splenocytes; set-up: species or system mouse; details: online supplemental figure 2
How it was run: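 Immunised A2/DR1 mice challenged i.v. 6 days post-boost; naïve mice received the same cells. Splenocytes from unimmunised syngeneic donors were pulsed with individual peptides (bright dye) and mixed 1:1 with unpulsed cells (dim dye). Read out 20 h later by flow cytometry. Specific lysis (%) = (% targets in naïve − % in immunised)/% in naïve × 100.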

[6] = tested on: OMP-specific CD8+ T cells, A2/DR1 mice; test: IFN-γ ELISpot of splenocytes from immunized A2/DR1 mice, restimulation with OMP; assay type: in vivo, mouse; details: ELISpot day 30
How it was run: as §1

patient CD8+ T cells = test: Intracellular cytokine staining; assay type: cell-based, human; details: for Cytokine levels after restimulation (ICS): post-IVS with OMPs
How it was run: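 Patient PBMCs expanded 12 days in vitro with the three-peptide bacterial pool (1 µg/mL each, added day 1) in IMDM/10% human serum/β-ME. IL-2 (2 ng/mL) added on day 3 and again on days 5, 7 and 9. Cells then restimulated with the indicated peptides. Intracellular IFN-γ, TNF, IL-2, CD154 and CD107a reported as % positive T cells.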

[7] = tested on: antigen-specific CD8+ T cells in patient PBMCs; test: Tetramer staining of patient PBMCs after 12 days IVS with OMPs; assay type: cell-based, human; details: patients, EO2401
How it was run: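 Thawed patient PBMCs (2.5–3.5×10^6/well) rested 24 h, then given the OMP pool (1 µg/mL each) on day 1. IL-2 (2 ng/mL) added from day 3, with splits and feeds; harvested day 12. Stained 30 min at RT with separate OMP and TAAp tetramer mixes (2.5 µg/mL each), or matched pairs for cross-reactivity. Then CD4/CD8/CD14/CD19 and Zombie Aqua, 20 min 4°C. ≥600,000 cells acquired; % of live CD8+.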

OMP-loaded T2 cells = test: Cytotoxicity of sorted TAAp-specific T cells on OMP-loaded T2 cells; assay type: cell-based, human; details: 24 h, EZH2-loaded T2 as control
How it was run: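 Patient PBMCs stimulated 12 days in vitro with the three-peptide OMP pool. TAAp-tetramer+ CD8+ T cells sorted, then expanded on anti-CD3/CD28 activator with IL-2 (50 U/mL), IL-7, IL-15 and IL-21. CellTrace Violet-labelled T2 cells co-cultured with these T cells, peptide (OMP or EZH2 control) and β2-microglobulin at 37°C for 24 h in 50% RPMI/50% X-vivo 15. Media-only control. CD8 and near-IR live/dead stains; duplicates.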

[8] = tested on: antigen-specific CD8+ T cells in patient PBMCs; test: Tetramer staining of patient PBMCs ex vivo; assay type: cell-based, human
[9] = tested on: OMP-specific CD8+ T cells in HD PBMCs; test: Prevalence of OMP-specific CD8+ T cells in healthy donors; assay type: cell-based, human
How it was run: as §2

Q: Which “TAAp-specific response, OMP versus TAAp immunization” value [1] does the source give for ALNPELLAL [OMP12] here?
A: Its value is “superior immunogenicity”.

Q: And the “Cross-reactivity OMP/TAAp in healthy donor CD8+ T cells” value (from here on “Cross-reactivity OMP/TAAp”) [2]?
A: The value was “above 66%”.

Q: Which results are given for AMNSLSLYI [OMP72]?
A: Tumor protection after immunization [3]: half of the A2/DR1 mice; also recorded: could induce protection against CD20-expressing tumor cells; Tumor cells with loss of CD20 surface expression in non-controlled tumors [4]: 99%; Individual OMP-specific CTL activity [5]: negligible; OMP72-specific IFN-γ-producing cells in responsive versus non-responsive mice [6]: comparable levels

Q: How did the “TAAp-specific IFN-γ response after OMP immunization” value (“TAAp-specific IFN-γ response” below) [1] turn out when FLAFVPLQL [OMP65] was run?
A: The value was > 5,000 SFU.

Q: What about the “TAAp-specific response, OMP versus TAAp immunization” value [1] of the same sequence?
A: The value was “superior immunogenicity”.

Q: With FLPFGFILPV [OMP16] as the sequence, how does the “TAAp-specific IFN-γ response” value [1] read?
A: Its value is < 2,000 SFU.

Q: What about the “TAAp-specific response, OMP versus TAAp immunization” value [1] of the same sequence?
A: Its value is “superior immunogenicity”.

Q: What about the “Cytokine levels after restimulation (ICS)” value (patient CD8+ T cells) of the same sequence?
A: The value was “stronger cytokine levels”.

Q: What about the “OMP-specific T cells also recognizing the matched TAAp” value [7] of the same sequence?
A: Its value is 1%.

Q: What about the “Killing of OMP-loaded T2 cells by corresponding TAAp-tetramer+ T cells” value (OMP-loaded T2 cells) of the same sequence?
A: Its value is “specifically killed”.

Q: With FLYDVRTYL [OMP10] as the sequence, how does the “Cross-reactivity OMP/TAAp” value [2] read?
A: Its value is “below 33%”.

Q: What does the source list for FMLGEFLKL [OMP17]?
A: TAAp-specific IFN-γ response after OMP immunization [1]: > 5,000 SFU; TAAp-specific response, OMP versus TAAp immunization [1]: superior immunogenicity; Simultaneous cytokine production on restimulation (polyfunctionality) (patient CD8+ T cells; Patient #1, weeks 88 and 100): IFN-γ, TNF-α and CD107a simultaneously; Cytokine levels after restimulation (ICS) (patient CD8+ T cells): stronger cytokine levels; BIRC5-specific CD8+ T cells of total circulating CD8+ T cells ([8]; Patient #1): more than 20%; Tetramer+ T cells of total circulating CD8+ T cells, week 44 ([8]; Patient #1, ex vivo, week 44): 3.27%; Tetramer+ T cells of total circulating CD8+ T cells, week 88 ([8]; Patient #1, ex vivo, week 88): 17.4%; Tetramer+ T cells of total circulating CD8+ T cells, week 100 ([8]; Patient #1, ex vivo, week 100, listed as EO2317): 32%; OMP-specific T cells also recognizing the matched TAAp [7]: 80%; Killing of OMP-loaded T2 cells by corresponding TAAp-tetramer+ T cells (OMP-loaded T2 cells): specifically killed; Cross-reactivity OMP/TAAp in healthy donor CD8+ T cells [2]: above 66%

Q: For “LLFGAPALL [BAFF-R77-85, reference compound]”, which “TAAp-specific response, OMP versus TAAp immunization” value [1] is on record?
A: The value was “weaker when mice were immunized with TAAps than with their mimic OMPs”.

Q: With LMDLSTTEV [OMP18] as the sequence, how does the “TAAp-specific IFN-γ response” value [1] read?
A: Its value is < 2,000 SFU.

Q: What about the “Cytokine levels after restimulation (ICS)” value (patient CD8+ T cells) of the same sequence?
A: The value was “stronger cytokine levels”.

Q: What about the “OMP-specific T cells also recognizing the matched TAAp” value [7] of the same sequence?
A: The value was “around 20%”.

Q: What about the “Killing of OMP-loaded T2 cells by corresponding TAAp-tetramer+ T cells” value (OMP-loaded T2 cells) of the same sequence?
A: Its value is “specifically killed”.

Q: What about the “Cross-reactivity OMP/TAAp” value [2] of the same sequence?
A: The value was “below 33%”.

Q: For LMFGAPALV [OMP66], which “TAAp-specific IFN-γ response” value [1] is on record?
A: Its value is > 5,000 SFU.

Q: And the “TAAp-specific response, OMP versus TAAp immunization” value [1]?
A: The value was “superior immunogenicity”.

Q: Which “Cross-reactivity OMP/TAAp” value [2] does the source give for SLPDRILTV [OMP11] here?
A: Its value is “below 33%”.

Q: How did the “TAAp-specific IFN-γ response” value [1] turn out when YIFEHPETA [OMP64] was run?
A: The value was < 2,000 SFU.

Q: And the “Prevalence of OMP-specific CD8+ T cells in HLA-A2+ PBMC samples” value [9]?
A: Its value is 67%.

Q: And the “Individual OMP-specific CTL activity” value [5]?
A: The value was “lower”.

Q: What about the “Cross-reactivity OMP/TAAp” value [2] of the same sequence?
A: The value was “below 33%”.
